ChEMBL document CHEMBL3272275, “Synthesis and antiinflammatory activity of some 1,2,3- and 1,2,4-triazolepropionic acids” (J Med Chem, 1978)

Assays:
Rattus norvegicus [1] = experiment: Antiinflammatory activity in Freund's adjuvant-induced Lewis rat arthritis model assessed as reduction of paw volume at 0.2 mmol/kg, po qd administered on day 0 to day 21 of adjuvant challenge measured on day 7 by plethysmometry relative to control; format: functional; set-up: scale not given: the % may be the effect or the level left
Rattus norvegicus [2] = experiment: Antiinflammatory activity in Freund's adjuvant-induced Lewis rat arthritis model assessed as reduction of paw volume at 0.2 mmol/kg, po qd administered on day 0 to day 21 of adjuvant challenge measured on day 21 by plethysmometry relative to control; format: functional; set-up: scale not given: the % may be the effect or the level left
In short: (§1)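 Male Lewis rats (125-150 g) given an intradermal injection of 0.05 mL of 0.65% Mycobacterium tuberculosis suspension in Freund's adjuvant into the right hind plantar surface on day 0. Negative controls received mineral oil only. Dosing once daily by gavage, groups of six, days 0-21. Injected and uninjected hind-foot volume change over days 0-21 measured plethysmographically. Value is percent reduction relative to controls.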

Rattus norvegicus [3] = experiment: […] in Freund's adjuvant-induced Lewis rat arthritis model assessed as reduction of uninjected paw volume at 0.2 mmol/kg, po qd administered on day 0 to day 21 of adjuvant challenge measured on day 21 by plethysmometry relative to control; format: organism-based; set-up: scale not given: the % may be the effect or the level left; details: in vivo; in short: as §1
Rattus norvegicus [4] = experiment: Antiinflammatory activity against carrageenan/Evans blue dye-induced pleural effusion rat model assessed as reduction in pleural fluid volume at 0.4 mmol/kg, po administered 1 hr prior challenge measured 6 hrs post challenge relative to control; format: functional; set-up: scale not given: the % may be the effect or the level left
In short: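 Oral dosing at 0.4 mmol/kg to groups of six rats, 1 h before intrapleural carrageenan plus Evans blue dye. Rats killed 6 h after the irritants and pleural fluid volume measured. Value is percent reduction in fluid volume relative to untreated controls.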

Rattus norvegicus [5] = experiment: Antiinflammatory activity against carrageenan/Evans blue dye-induced pleural effusion rat model assessed as reduction in pleural fluid volume at 0.83 mmol/kg, po administered 1 hr prior challenge measured 6 hrs post challenge relative to control; format: functional; set-up: scale not given: the % may be the effect or the level left
Rattus norvegicus [6] = experiment: Antiinflammatory activity in Freund's adjuvant-induced Lewis rat arthritis model assessed as reduction of paw volume at 72 mg/kg, po qd administered on day 0 to day 21 of adjuvant challenge measured on day 21 by plethysmometry relative to control; format: functional; set-up: scale not given: the % may be the effect or the level left; in short: as §1
Rattus norvegicus [7] = experiment: […] in Freund's adjuvant-induced Lewis rat arthritis model assessed as reduction of uninjected paw volume at 72 mg/kg, po qd administered on day 0 to day 21 of adjuvant challenge measured on day 21 by plethysmometry relative to control; format: organism-based; set-up: dose 72 mg/kg, route oral; scale not given: the % may be the effect or the level left; details: in vivo; in short: as §1
Rattus norvegicus [8] = experiment: Antiinflammatory activity in Freund's adjuvant-induced Lewis rat arthritis model assessed as reduction of paw volume at 72 mg/kg, po qd administered on day 0 to day 21 of adjuvant challenge measured on day 7 by plethysmometry relative to control; format: functional; set-up: scale not given: the % may be the effect or the level left
Rattus norvegicus [9] = experiment: Antiinflammatory activity against carrageenan/Evans blue dye-induced pleural effusion rat model assessed as reduction in pleural fluid volume at 0.4 mmol/kg, po administered 1 hr prior challenge measured 6 hrs post challenge relative to phenylbutazone; format: functional

Row | Structure (SMILES) | Activity (Rattus norvegicus [1]) | Activity (Rattus norvegicus [2]) | Activity (Rattus norvegicus [3]) | Activity (Rattus norvegicus [4]) | Activity (Rattus norvegicus [5]) | Activity (Rattus norvegicus [6]) | Activity (Rattus norvegicus [7]) | Activity (Rattus norvegicus [8]) | fold change (FC) (Rattus norvegicus [9])
1 | O=C(O)CCn1cc(-c2cccc(Cl)c2)nn1 | -1.1% | 3.5% | -8.2% | -1.4% |  |  |  |  | 
2 | O=C(O)/C=C/c1cnn(-c2cccc(Cl)c2)n1 |  |  |  | 18% |  |  |  |  | 
3 | O=C(O)CCn1nncc1-c1ccccc1 |  |  |  | 5% |  |  |  |  | 
4 | O=C(O)CCn1cnc(-c2cccc(Cl)c2)n1 | 3% | 11% | 14% | 1.1% |  |  |  |  | 
5 | O=C(O)CCc1nc(-c2cccc(Br)c2)n[nH]1 | -13% | -1.2% | 30% | -9% |  |  |  |  | 
6 | O=C(O)CCc1nc(-c2ccccc2)n[nH]1 | 9.1% | 4.2% | 30% | -1.7% |  |  |  |  | 
7 | Cc1cccc(-c2ncn(CCC(=O)O)n2)c1 | -5.1% | 7.1% | 50% | -3.2% |  |  |  |  | 
8 | CC(=O)Oc1ccccc1C(=O)O [ASPIRIN] |  |  |  |  | 29% | 5% | -11% | 37% | 
9 | Nc1cccc(-c2cn(CCC(=O)O)nn2)c1 | 2.8% | 14% | -6.7% | 1.4% |  |  |  |  | 
10 | O=C(O)CCn1ncc(-c2cccc(Cl)c2)n1 | 28% | 42% | 26% | 19% |  |  |  |  | 
11 | O=C(O)CCc1cnn(-c2ccccc2)n1 | 9.1% | 24% | 36% | 28% |  |  |  |  | 
12 | O=C(O)CCn1cc(-c2cccnc2)nn1 | 9.3% | 18% | -30% | 5.1% |  |  |  |  | 
13 | O=C(O)CCn1ncc(-c2cc(Cl)cc(Cl)c2)n1 | 35% | 33% | 38% | 0% |  |  |  |  | 
14 | Cc1cccc(-c2ncn(CC(=O)O)n2)c1 | 0.2% | -6% | -13% | 3% |  |  |  |  | 
15 | CN(C)c1nn(CCC(=O)[O-])nc1-c1ccccc1.[Na+] |  |  |  | 0% |  |  |  |  | 
16 | O=C(O)CCc1ncn(-c2cc(Cl)cc(Cl)c2)n1 | 23% | 30% | 71% | 5.2% |  |  |  |  | 
17 | O=C(O)CCn1ncc(-c2cccc(Br)c2)n1 | 19% | 30% | 25% | 29% |  |  |  |  | 
18 | O=C(O)CCn1nnc(-c2ccccc2)n1 |  |  |  |  |  |  |  |  | 0.9
19 | O=C(O)CCc1ncn(-c2cccc(Cl)c2)n1 |  |  |  | 7.5% |  |  |  |  | 
20 | O=C(O)CCc1cn(-c2cccc(F)c2)nn1 | 22% | -2.4% | -2% | -4.1% |  |  |  |  | 
21 | CCCCC1C(=O)N(c2ccccc2)N(c2ccccc2)C1=O [PHENYLBUTAZONE] | 33% | 39% | 36% | 28% |  |  |  |  | 
22 | O=C(O)CCn1cnc(-c2cccc(Br)c2)n1 | 6.2% | 0.1% | 16% | 8.9% |  |  |  |  | 
23 | O=C(O)CCc1cnn(-c2cccc(Br)c2)n1 | 14% | 35% | 39% | 14% |  |  |  |  | 
24 | O=C(O)CCn1cc(-c2cccc(F)c2)nn1 | -9.9% | -10% | 1.6% | 1.7% |  |  |  |  | 

Row | Structure (SMILES) | Activity (Rattus norvegicus [1]) | Activity (Rattus norvegicus [2]) | Activity (Rattus norvegicus [3]) | Activity (Rattus norvegicus [4]) | Activity (Rattus norvegicus [5]) | Activity (Rattus norvegicus [6]) | Activity (Rattus norvegicus [7]) | Activity (Rattus norvegicus [8]) | fold change (FC) (Rattus norvegicus [9])
25 | O=C(O)/C=C/c1cnn(-c2ccccc2)n1 | 14% | 20% | 42% | 13% |  |  |  |  | 
26 | Cl.O=C(O)CCn1ncc(-c2cccnc2)n1 |  |  |  | -1.3% |  |  |  |  | 
27 | O=C(O)CCn1cc(-c2cccc(Br)c2)nn1 | 0% | 7.2% | 23% | 11% |  |  |  |  | 
28 | O=C(O)CCn1ncc(-c2ccccc2)n1 | 36% | 57% | 63% | 42% |  |  |  |  | 
29 | Cc1cccc(-c2cn(CCC(=O)O)nn2)c1 | 10% | -7.8% | 22% | 0% |  |  |  |  | 
30 | O=C(O)CCn1nc(-c2ccccc2)c(-c2ccccc2)n1 | 21% | 23% | 34% | 26% |  |  |  |  | 
31 | O=C(O)CCn1cnc(-c2ccccc2)n1 | 4.4% | 8.6% | 10% | -3.7% |  |  |  |  | 
32 | O=C(O)CCc1nc(-c2cccc(Cl)c2)n[nH]1 | 3% | 3% | 3% | 2.9% |  |  |  |  | 
33 | O=C(O)CCc1ncn(-c2ccccc2)n1 | 1.3% | -0.6% | -15% | 12% |  |  |  |  | 
34 | CC(=O)Nc1cccc(-c2cnn(CCC(=O)O)n2)c1 | 8.1% | -0.1% | -24% | -3.2% |  |  |  |  | 
35 | CC(=O)c1nn(CCC(=O)O)nc1-c1ccccc1 | 13% | -8% | -30% | 2.6% |  |  |  |  | 
36 | O=C(O)/C=C/c1cnn(-c2cccc(Br)c2)n1 | 12% | 14% | 16% | 20% |  |  |  |  | 
37 | O=C(O)Cn1ncc(-c2ccccc2)n1 | -17% | -9% | 45% | -5% |  |  |  |  | 
38 | O=C(O)CCc1cn(-c2cccc(Cl)c2)nn1 | 10% | -4.9% | 21% | 10% |  |  |  |  | 
39 | Cc1nn(CCC(=O)O)nc1-c1ccccc1 |  |  |  | 17% |  |  |  |  | 
40 | O=C(O)CCc1cn(-c2ccccc2)nn1 | 2.3% | -1.6% | -3.2% | 1.6% |  |  |  |  | 
41 | O=C(O)CCc1cnn(-c2cccc(Cl)c2)n1 | 13% | 32% | 11% | 33% |  |  |  |  | 
42 | Cc1cccc(-c2cnn(CCC(=O)O)n2)c1 | 13% | 4.5% | 9.6% | -1.3% |  |  |  |  | 
43 | Cc1cccc(-c2n[nH]c(CCC(=O)O)n2)c1 |  |  |  | -3% |  |  |  |  | 
44 | CCOc1cccc(-c2cn(CCC(=O)O)nn2)c1 | 0.4% | -9% | -28% | 0.6% |  |  |  |  | 
45 | O=C(O)CCc1nnn(-c2cccc(Br)c2)n1 | 17% | 34% | 22% | 21% |  |  |  |  | 
46 | O=C(O)CCn1cc(-c2ccccc2)nn1 | 8.9% | 2.2% | -12% | 0% |  |  |  |  | 
47 | O=C(O)CCCn1ncc(-c2ccccc2)n1 | -1.8% | 14% | 1.4% | 13% |  |  |  |  | 
48 | CC(=O)Nc1cccc(-c2cn(CCC(=O)O)nn2)c1 | 1.7% | 20% | -19% | 9.9% |  |  |  |  | 
